Source: ChEMBL document CHEMBL4052644, “Synthesis of novel benzylidene analogues of betulinic acid as potent cytotoxic agents” (Eur J Med Chem, 2017)

Assays:
[1] = tested on: HCT-116; assay: Growth inhibition of human HCT116 cells at 10 uM after 48 hrs by SRB assay relative to control; type: functional; details: HCT-116, 48 h, read-out: GI
In short: (§1)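 Primary SRB screen of every compound at a single concentration of 10 µM. Growth inhibition is expressed relative to control.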

[2] = tested on: PC-3; assay: Growth inhibition of human PC3 cells at 10 uM after 48 hrs by SRB assay relative to control; type: functional; details: PC-3, 48 h, read-out: GI; in short: as §1
[3] = tested on: MIA PaCa-2; assay: Growth inhibition of human MIAPaCa2 at 10 uM after 48 hrs by SRB assay relative to control; type: functional; details: MIA PaCa-2, 48 h, read-out: GI; in short: as §1
[4] = tested on: MCF7; assay: Growth inhibition of human MCF7 cells at 10 uM after 48 hrs by SRB assay relative to control; type: functional; details: MCF7, 48 h, read-out: GI; in short: as §1
[5] = tested on: A549; assay: Growth inhibition of human A549 cells at 10 uM after 48 hrs by SRB assay relative to control; type: functional; details: A549, 48 h, read-out: GI; in short: as §1
[6] = tested on: MCF7; assay: Cytotoxicity against human MCF7 cells assessed as reduction in cell viability after 48 hrs by SRB assay; type: functional, cell-based; details: MCF7, 48 h
In short: (§2)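 SRB assay. Compounds active at 10 µM in the primary screen were retested at 1, 2.5 and 5 µM, and IC50 was calculated from these concentrations. The normal breast epithelial line fR2 was tested alongside the cancer lines.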

[7] = Selectivity index, ratio of IC50 for human FR2 cells to IC50 for human A549 cells; type: functional
In short: (§3)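 Selectivity index is the IC50 in normal breast epithelial fR2 cells divided by the IC50 in each cancer line. All IC50 values come from the SRB assay.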

[8] = tested on: MIA PaCa-2; assay: Cytotoxicity against human MIAPaCa2 cells assessed as reduction in cell viability after 48 hrs by SRB assay; type: functional, cell-based; details: MIA PaCa-2, 48 h; in short: as §2
[9] = Selectivity index, ratio of IC50 for human FR2 cells to IC50 for human HCT116 cells; type: functional; in short: as §3
[10] = Selectivity index, ratio of IC50 for human FR2 cells to IC50 for human MCF7 cells; type: functional; in short: as §3
[11] = Cytotoxicity against human FR2 cells assessed as reduction in cell viability after 48 hrs by SRB assay; type: cell-based; details: FR2, 48 h; in short: as §2
[12] = Selectivity index, ratio of IC50 for human FR2 cells to IC50 for human PC3 cells; type: functional; in short: as §3
[13] = tested on: HCT-116; assay: Cytotoxicity against human HCT116 cells assessed as reduction in cell viability after 48 hrs by SRB assay; type: functional, cell-based; details: HCT-116, 48 h; in short: as §2
[14] = tested on: PC-3; assay: Cytotoxicity against human PC3 cells assessed as reduction in cell viability after 48 hrs by SRB assay; type: functional, cell-based; details: PC-3, 48 h; in short: as §2
[15] = tested on: A549; assay: Cytotoxicity against human A549 cells assessed as reduction in cell viability after 48 hrs by SRB assay; type: functional, cell-based; details: A549, 48 h; in short: as §2

Row | Structure (SMILES) | inhibition of growth at 10 µM [1] [%] | inhibition of growth at 10 µM [2] [%] | inhibition of growth at 10 µM [3] [%] | inhibition of growth at 10 µM [4] [%] | inhibition of growth at 10 µM [5] [%] | IC50 [6] [µM] | Ratio IC50 [7] | IC50 [8] [µM] | Ratio IC50 [9] | Ratio IC50 [10] | IC50 [11] [µM] | Ratio IC50 [12] | IC50 [13] [µM] | IC50 [14] [µM] | IC50 [15] [µM]
1 | C=C(C)[C@@H]1CC[C@]2(C(=O)O)CC[C@]3(C)[C@H](CC[C@@H]4[C@@]5(C)C/C(=C/C=C/c6ccccc6)[C@H](O)C(C)(C)[C@@H]5CC[C@]43C)[C@@H]12 | 40 | 30 | 49 | 49 | 26 |  |  |  |  |  |  |  |  |  | 
2 | C=C(C)[C@@H]1CC[C@]2(C(=O)O)CC[C@]3(C)[C@H](CC[C@@H]4[C@@]5(C)C/C(=C\c6ccc(Br)cc6)[C@H](O)C(C)(C)[C@@H]5CC[C@]43C)[C@@H]12 | 66 | 48 | 48 | 64 | 80 | 8.1 | 19.63 | > 10 | 6.2 | 4.36 | 35.3 | 4.3 | 5.7 | 8.2 | 1.8
3 | C=C(C)[C@@H]1CC[C@]2(C(=O)O)CC[C@]3(C)[C@H](CC[C@@H]4[C@@]5(C)CC[C@H](O)C(C)(C)[C@@H]5CC[C@]43C)[C@@H]12 [BETULINIC ACID] | 42 | 49 | 26 | 28 | 40 | > 10 |  | > 10 |  |  | 30.1 |  | > 10 | > 10 | > 10
4 | C=C(C)[C@@H]1CC[C@]2(C(=O)O)CC[C@]3(C)[C@H](CC[C@@H]4[C@@]5(C)C/C(=C\c6c(Cl)cccc6Cl)C(=O)C(C)(C)[C@@H]5CC[C@]43C)[C@@H]12 | 33 | 25 | 15 | 54 | 62 | 9.07 | 2.359 | > 10 | <2.003 |  | 18.2 |  | > 10 | > 10 | 7.7
5 | C=C(C)[C@@H]1CC[C@]2(C(=O)O)CC[C@]3(C)[C@H](CC[C@@H]4[C@@]5(C)C/C(=C\c6ccc(Br)o6)[C@H](O)C(C)(C)[C@@H]5CC[C@]43C)[C@@H]12 | 25 | 8 | 34 | 22 | 0 |  |  |  |  |  |  |  |  |  | 
6 | C=C(C)[C@@H]1CC[C@]2(C(=O)O)CC[C@]3(C)[C@H](CC[C@@H]4[C@@]5(C)C/C(=C\c6cc(Br)ccc6OC)C(=O)C(C)(C)[C@@H]5CC[C@]43C)[C@@H]12 | 92 | 81 | 28 | 85 | 88 | 6.3 | 7.705 | > 10 | 2.802 | 2.09 | 13.1 | 1.854 | 4.7 | 7.1 | 1.7
7 | C=C(C)[C@@H]1CC[C@]2(C(=O)O)CC[C@]3(C)[C@H](CC[C@@H]4[C@@]5(C)C/C(=C\c6cc(Br)ccc6OC)[C@H](O)C(C)(C)[C@@H]5CC[C@]43C)[C@@H]12 | 54 | 7 | 16 | 67 | 65 | 5.2 | 3.76 | > 10 | 1.93 | 2.025 | 10.5 |  | 5.44 | > 10 | 2.8
